FXIa inh 1536 – human FXIa protease inhibitors, primary screen, biochemical, 1536-well. Coagulation factor XI (Homo sapiens), P03951. actives 0.14% (n = 220,000). purified FXIa, Boc-Glu-Ala-Arg-AMC fluorogenic substrate. inhibition, % at 5 µM;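 active = inhibition of at least 40%; inactive = inhibition below 40%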;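 note: fluorescence of freed AMC excited at 355 nm; 0% = enzyme without compound and 100% = no enzyme blank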
FXIIa inh – human FXIIa protease inhibitors, primary screen, biochemical, 1536-well; purified FXIIa, Boc-QGR-AMC fluorogenic substrate, 2 h; inhibition, % at 5 µM; actives 0.3% (n = 220,000); AID 800, 2007; in the data active = inhibition above about 40%;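 note: 0% = enzyme with no compound and 100% = blank without enzyme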
Target sequence (P00748 20-372 limits assumed): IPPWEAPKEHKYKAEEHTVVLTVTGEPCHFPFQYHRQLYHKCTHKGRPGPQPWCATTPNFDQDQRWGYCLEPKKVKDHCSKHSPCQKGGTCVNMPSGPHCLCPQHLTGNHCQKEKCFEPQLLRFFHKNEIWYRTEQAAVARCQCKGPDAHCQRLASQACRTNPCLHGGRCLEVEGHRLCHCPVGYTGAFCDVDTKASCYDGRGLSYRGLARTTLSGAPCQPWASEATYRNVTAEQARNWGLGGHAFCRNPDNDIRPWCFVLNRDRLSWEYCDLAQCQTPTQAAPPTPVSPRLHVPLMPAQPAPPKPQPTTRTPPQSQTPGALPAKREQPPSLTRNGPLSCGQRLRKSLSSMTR
Target sequence (P00748 373-615 limits assumed): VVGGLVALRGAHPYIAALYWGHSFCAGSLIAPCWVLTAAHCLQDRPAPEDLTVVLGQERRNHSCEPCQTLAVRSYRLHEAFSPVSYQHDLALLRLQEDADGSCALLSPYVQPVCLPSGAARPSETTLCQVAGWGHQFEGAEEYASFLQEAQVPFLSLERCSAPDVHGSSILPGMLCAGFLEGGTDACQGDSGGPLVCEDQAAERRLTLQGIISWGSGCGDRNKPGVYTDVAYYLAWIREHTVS
AHR act – AHR activators, primary screen, cell-based, luminescence, luciferase reporter, human | actives 2.5% (n = 320,000) | activation, % at 5 µM | AHR-responsive luciferase reporter cells | AID 2796, 2010 | Aryl hydrocarbon receptor (Homo sapiens), P35869; in the data active = activation above about 47%;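 note: 0% = vehicle wells and 100% = reference agonist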
Thrombin inh – human alpha-thrombin inhibitors, primary screen, counter-screen for coagulation protease inhibitor project, biochemical, 1536-well, fluorogenic AMC substrate | Boc-VPR-AMC fluorogenic substrate cleavage | inhibition, % at 5 µM | actives 0.26% (n = 220,000) | AID 1046, 2008;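 active = inhibition at or above 40%; inactive = inhibition below 40%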;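 note: 0% = enzyme with no compound and 100% = wells without enzyme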
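Material: human alpha-thrombin protein; Also added: Boc-VPR-AMC substrate, 15 µM final; Timing: enzyme reaction carried out at room temperature; Signal: fluorescence, ex 355 nm, em 460 nm; Measure: % inhibition of thrombin; Controls: enzyme without compound as high, wells lacking enzyme as low.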
hK5 inh – human KLK5 protease inhibitors, primary screen, biochemical, 1536-well; Kallikrein-5 (Homo sapiens), Q9Y337; recombinant hK5, fluorogenic AMC substrate cleavage; inhibition, % at 5 µM; actives 0.59% (n = 210,000); AID 873, 2007;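 active = inhibition of 40% or more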;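 note: 0% = enzyme controls without compound and 100% = no-enzyme blanks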
STAT3 act-1 – IL-6 driven STAT3 reporter potentiators, primary screen, U3A cells, luciferase, luminescence, MLSCN library; actives 0.91% (n = 190,000); activation (% of control), % at 5.6 µM; IL-6 STAT3-luciferase reporter; 100% = signal with IL-6 EC80 alone;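 active = activation above the screen-wide mean of compound activation plus 3 SD, cut at about 130% in these data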;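 note: 0% = background luminescence of wells with medium and substrate only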
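Material: STAT3-luciferase reporter U3A cells. Controls: IL-6-treated wells, 100% activation. Read-out: % activation versus median of IL-6-stimulated wells. Probe or stimulus: IL-6 stimulus at 33 ng/mL final. Timing: compound 1 h, then IL-6 6 h at 37 °C. Signal: reporter luminescence signal.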
STAT3 act-2 – STAT3 reporter potentiators, retest of hits, confirmation, U3A cells, luciferase, luminescence; actives 64% (n = 1,200); shares compounds with STAT3 act-1; AID 1267, 2008; IL-6 potentiation; U3A cells lack STAT1; 100 means same as IL-6 alone; potentiation (% of control), % at 5.7 µM;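 active = percent activation of the STAT3 luciferase reporter above a set limit taken from the earlier primary screen, cut at about 130% in these data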;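 note: 0% = background signal of medium plus substrate and 100% = median of IL-6 with DMSO wells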
NFkB act STAT3ct – NF-kB reporter activators in human cells, counter-screen for STAT3 activator project; shares compounds with STAT3 act-1; NF-kappaB reporter activation; activation (% of control), % at 5.7 µM; actives 11% (n = 1,200); in the data active = activation above about 120%;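 note: reporter induced by TNF-alpha stimulation; 100% = median of stimulated DMSO wells and 0% = no signal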
STAT1 act – STAT1 reporter activators, IFN-gamma induced, counter-screen for STAT3 activator project, cell-based, NIH 3T3, luciferase luminescence; shares compounds with STAT3 act-1; actives 13% (n = 1,200); NIH 3T3 STAT1-luciferase reporter; activation (% of control), % at 5.7 µM;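 active = activation above the solvent-only control well mean plus 3 SD, set per screening run, cut at about 120% in these data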;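 note: 100% = IFN-gamma with DMSO median signal so 100% means no change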
* marks the source's active call; other numbers are inactive results; · = no result given. In the library only some 3.5% were active in any assay of this set; here they are far more common.

SMILES	FXIa inh 1536	FXIIa inh	AHR act	Thrombin inh	hK5 inh	STAT3 act-1	STAT3 act-2	NFkB act STAT3ct	STAT1 act
O=[N+]([O-])c1ccc(Cl)c(S(=O)(=O)Nc2ccc3cn[nH]c3c2)c1	·	·	13.0	·	·	·	·	·	·
C/C(=N\NC(=O)c1csc(C)c1C)c1ccc(C)s1	2.5	9.6	6.0	-0.4	-7.7	106.4	·	·	·
CC(=O)Nc1c(C(=O)O)oc2ccc(Cl)cc12	-5.4	-4.2	18.2	-1.9	1.1	140.1*	125.5	101.5	90.3
Cc1cc(-c2ccc(Cl)cc2)c(C#N)c(N)n1	-3.0	8.6	16.8	-6.6	-35.7	147.8*	140.4*	101.6	107.0
Clc1ccc(C2Nc3ccccc3-n3cccc32)cc1 (stereo unspecified)	15.1	14.3	27.3	7.1	8.3	165.6*	160.3*	113.4	114.3
CSc1nnc2c(n1)c(C)nn2-c1ccc(C)cc1	0.5	11.5	17.5	-2.9	-10.9	148.9*	160.9*	115.7	127.8*
COC(=O)c1cnn(-c2nc3c(C)cccc3s2)c1C	0.9	4.2	6.5	-0.4	-0.8	140.5*	134.3*	107.9	116.1
O=C(CSc1nnc(CNC(=O)c2ccco2)o1)Nc1ccccc1F	·	·	1.9	·	·	·	·	·	·
CC(Oc1ccc(F)cc1)C(=O)Nc1ccc2ccccc2c1 (stereo unspecified)	2.9	10.7	11.6	-3.4	-12.6	139.2*	135.8*	103.0	108.6
COc1ccc(C(=O)n2nc(C)cc2Nc2ccccc2)cc1	-3.0	5.4	16.2	-3.0	-4.2	167.4*	152.7*	119.0	136.4*
COc1ccccc1NC(=O)NC(N)=O	6.7	11.4	2.5	1.6	5.5	101.5	·	·	·
COc1cccc(C(=O)Nc2ccncc2)c1	-2.8	7.3	4.7	-5.7	5.4	99.5	·	·	·
Brc1ccc(-c2noc(CCc3ccccc3)n2)o1	2.7	10.6	7.5	-3.4	-20.9	111.6	·	·	·
COc1cc(NC(=O)c2ccc(Cl)cc2)c(OC)cc1Cl	2.2	15.6	60.3*	3.6	-0.6	148.8*	131.3	102.1	103.5
O=C(COC(=O)C1CCN(c2ccc(C(F)(F)F)cn2)CC1)NCc1ccccc1	·	·	-0.4	·	·	·	·	·	·
O=C(CN1C(=O)NC2(CCCCCC2)C1=O)c1ccc(OC(F)F)cc1OC(F)F	·	·	3.9	·	·	·	·	·	·
COc1ccccc1-c1nnc(SCC(=O)O)n1C	-9.7	-3.4	25.9	-3.7	-25.5	163.9*	153.1*	108.8	106.2
CN1CCN(c2ccccc2NC(=O)c2cc3ccccc3o2)CC1	18.4	17.8	19.5	-2.5	15.2	143.7*	125.6	101.8	101.8
NC(=O)c1ccc(NC(=O)CSc2cn(CC(=O)N3CCOCC3)c3ccccc23)cc1	·	·	-0.3	·	·	·	·	·	·
COc1ccc(C(=O)C2CCCN(Cc3c[nH]c4ccccc34)C2)c(OC)c1 (stereo unspecified)	3.8	10.8	18.1	-2.3	·	142.5*	141.1*	104.0	99.9
CCOc1cc(-c2ccc(N)c(OCC)c2)ccc1N	-1.4	6.8	49.8*	-3.5	3.2	154.9*	135.8*	102.0	97.9
Cc1ccnc(NC(=O)CCc2c(C)nc3ncnn3c2C)c1	1.5	5.8	-1.7	2.0	2.4	96.0	·	·	·
CCOC(=O)Cc1csc(NC(=O)C(C)(C)CC)n1	-4.3	15.7	2.4	3.4	-12.8	93.0	·	·	·
CC1=C([N+](=O)[O-])C(c2cccc(Br)c2)C2=C(N1)c1ccccc1C2=O (stereo unspecified)	0.4	-7.1	19.3	-8.1	-3.1	174.8*	148.6*	148.9*	109.8
O=C(O)C(Cc1cc2ccccc2[nH]1)N1C(=O)C2CC=C(Cl)CC2C1=O (stereo unspecified)	7.7	15.9	20.8	3.0	-4.5	141.5*	134.9*	101.6	95.4
SMILES	FXIa inh 1536	FXIIa inh	AHR act	Thrombin inh	hK5 inh	STAT3 act-1	STAT3 act-2	NFkB act STAT3ct	STAT1 act
Cn1c(O)c(N=NC(=O)C2COc3ccccc3O2)c2ccccc21 (stereo unspecified)	4.3	5.7	32.6	-2.1	5.0	·	·	·	·
CCOc1ccc(CN(CCO)CCO)cc1C(=O)OC	-6.7	-0.2	-0.6	-5.3	-9.9	107.3	·	·	·
CC(C)C(=O)NCCc1nc(-c2ccc(Cl)cc2)no1	·	·	1.1	·	·	·	·	·	·
CC(C)(C)c1ccc(C(=O)NCC(=O)OCC(=O)N2CCCC2)cc1	·	·	-2.3	·	·	·	·	·	·
O=C(Nc1ccccc1N1CCCC1)c1cc2ccccc2o1	-6.2	-2.5	46.1	-12.3	-29.6	151.8*	139.7*	123.7*	134.3*
CN(C)c1ccc(-c2nnc(-c3cccs3)o2)cc1	-5.6	-2.6	-1.0	-7.8	-28.5	56.2	·	·	·
Cc1ccc(C(=O)OCC(=O)NC2CC2)cc1S(=O)(=O)N1CCOCC1	·	·	6.3	·	·	·	·	·	·
COc1ccc(OC)c(NC(=O)CSc2ccc3nnc(-c4ccccn4)n3n2)c1	·	·	7.9	·	·	·	·	·	·
Fc1ccc2nc(Nc3nc4c(F)cccc4s3)sc2c1	1.7	-2.5	61.5*	-8.5	-66.8	140.0*	168.7*	119.8	130.1*
CCOC(=O)c1cnn(-c2ncnc3sc4c(c23)CCC4)c1N	14.0	22.3	32.8	49.5*	34.3	148.3*	149.4*	102.8	99.3
Fc1ccc2nc(Nc3nc4c(F)cc(F)cc4s3)sc2c1	17.6	14.0	31.0	-21.4	-89.3	127.8	·	·	·
CCOc1ccccc1NC(=O)c1nc(-c2ccccc2)oc1C	-20.0	1.1	39.0	2.7	-18.7	141.5*	122.8	104.2	104.5
CCOc1ccc(/C=C/[N+](=O)[O-])c2ccccc12	-3.5	12.8	-3.9	-0.7	-1.6	136.9*	120.9	118.0	101.2
S=c1[nH]nc(CSc2nc3ccccc3s2)o1	15.2	22.1	9.4	-16.3	1.0	141.7*	141.8*	99.7	97.3

Screening data from PubChem.
